# Results from article PMC9302689 (British Journal of Clinical Pharmacology, 2022).
# Test system: healthy male subjects
# Assay: Pharmaco-EEG
# Assay type: in vivo, human
# Conditions: 12-hour post-dose period
# In short: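 Continuous EEG was recorded from 21 electrodes placed by the 10–20 system, with mastoid electrodes replacing the earlobe ones. Recordings followed IPEG guidelines, twice pre-dose and at 0.5–10 h post-dose. Power spectra for Fz-Cz and Pz-O derivations were split into bands to give total band power (μV). Values were ln-transformed, analysed by MMRM over 12 h against pooled placebo, and back-transformed.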
structure (smiles),measurement,setting,value
"CN1CCC23CCCCC2C1Cc1ccc(C(N)=O)cc13 (stereo not drawn) [ALKS 7119, (9α, 13α)‐17‐methylmorphinan‐3‐carboxamide]","Theta-power Pz-Oz, LSM CFB",75 mg single oral dose,0.12 Hz
same,"Theta-power Pz-Oz, estimate of difference compared to placebo",75 mg single oral dose,"0.05 [−0.20, 0.28] P = .69 Hz"
same,"Alpha-power Fz-Cz, LSM CFB",100 mg single oral dose,0.06 Hz
same,"Alpha-power Pz-Oz, LSM CFB",100 mg single oral dose,0.12 Hz
same,"Alpha-power Pz-Oz, estimate of difference compared to placebo",100 mg single oral dose,"0.02 [−0.23, 0.28] P = .85 Hz"
same,"Beta-power Fz-Cz, LSM CFB",100 mg single oral dose,0.08 Hz
same,"Beta-power Fz-Cz, estimate of difference compared to placebo",100 mg single oral dose,"−0.03 [−0.25, 0.19] P = .77 Hz"
same,"Beta-power Pz-Oz, LSM CFB",100 mg single oral dose,0.25 Hz
same,"Beta-power Pz-Oz, estimate of difference compared to placebo",100 mg single oral dose,"0.12 [−0.07, 0.32] P = .22 Hz"
same,"Delta-power Fz-Cz, LSM CFB",100 mg single oral dose,−0.03 Hz
same,"Delta-power Fz-Cz, estimate of difference compared to placebo",100 mg single oral dose,"−0.13 [−0.34, 0.08] P = .22 Hz"
same,"Delta-power Pz-Oz, LSM CFB",100 mg single oral dose,0.08 Hz
same,"Delta-power Pz-Oz, estimate of difference compared to placebo",100 mg single oral dose,"0.02 [−0.21, 0.25] P = .89 Hz"
same,"Gamma-power Fz-Cz, LSM CFB",100 mg single oral dose,0.1 Hz
same,"Gamma-power Fz-Cz, estimate of difference compared to placebo",100 mg single oral dose,"<−0.01 [−0.20, 0.21] P = .99 Hz"
same,"Gamma-power Pz-Oz, LSM CFB",100 mg single oral dose,0.27 Hz
same,"Gamma-power Pz-Oz, estimate of difference compared to placebo",100 mg single oral dose,"0.06 [−0.19, 0.32] P = .63 Hz"
same,"Theta-power Fz-Cz, LSM CFB",100 mg single oral dose,0.03 Hz
same,"Theta-power Fz-Cz, estimate of difference compared to placebo",100 mg single oral dose,"−0.04 [−0.27, 0.19] P = .72 Hz"
same,"Theta-power Pz-Oz, LSM CFB",100 mg single oral dose,0.14 Hz
same,"Theta-power Pz-Oz, estimate of difference compared to placebo",100 mg single oral dose,"0.08 [−0.16, 0.30] P = .56 Hz"
same,"Alpha-power Fz-Cz, LSM CFB",125 mg single oral dose,0.05 Hz
same,"Alpha-power Fz-Cz, estimate of difference compared to placebo",125 mg single oral dose,"−0.17 [−1.24,‐.89] P = .75 Hz"
same,"Alpha-power Pz-Oz, LSM CFB",125 mg single oral dose,0.11 Hz
same,"Alpha-power Pz-Oz, estimate of difference compared to placebo",125 mg single oral dose,"0.01 [−0.25, 0.27] P = .93 Hz"
same,"Beta-power Fz-Cz, LSM CFB",125 mg single oral dose,0.12 Hz
same,"Beta-power Fz-Cz, estimate of difference compared to placebo",125 mg single oral dose,"0.01 [−0.21, 0.23] P = .93 Hz"
same,"Beta-power Pz-Oz, LSM CFB",125 mg single oral dose,0.14 Hz
same,"Beta-power Pz-Oz, estimate of difference compared to placebo",125 mg single oral dose,"0.02 [−0.18, 0.22] P = .87 Hz"
same,"Delta-power Fz-Cz, LSM CFB",125 mg single oral dose,0.09 Hz
same,"Delta-power Fz-Cz, estimate of difference compared to placebo",125 mg single oral dose,"−0.01 [0.22, 0.20] P = .90 Hz"
same,"Delta-power Pz-Oz, LSM CFB",125 mg single oral dose,0.22 Hz
same,"Delta-power Pz-Oz, estimate of difference compared to placebo",125 mg single oral dose,"0.15 [−0.08, 0.39] P = .19 Hz"
same,"Gamma-power Fz-Cz, LSM CFB",125 mg single oral dose,0.12 Hz
same,"Gamma-power Fz-Cz, estimate of difference compared to placebo",125 mg single oral dose,"0.02 [−0.18, 0.22] P = .85 Hz"
same,"Gamma-power Pz-Oz, LSM CFB",125 mg single oral dose,0.12 Hz
same,"Gamma-power Pz-Oz, estimate of difference compared to placebo",125 mg single oral dose,"−0.09 [−0.35, 0.17] P = .49 Hz"
same,"Theta-power Fz-Cz, LSM CFB",125 mg single oral dose,0.1 Hz
same,"Theta-power Fz-Cz, estimate of difference compared to placebo",125 mg single oral dose,"0.03 [−0.20, 0.25] P = .82 Hz"
same,"Theta-power Pz-Oz, LSM CFB",125 mg single oral dose,0.15 Hz
same,"Theta-power Pz-Oz, estimate of difference compared to placebo",125 mg single oral dose,"0.08 [−0.15, 0.31] P = .50 Hz"
same,"Alpha-power Fz-Cz, LSM CFB",150 mg single oral dose,0.15 Hz
same,"Alpha-power Pz-Oz, LSM CFB",150 mg single oral dose,−0.07 Hz
same,"Alpha-power Pz-Oz, estimate of difference compared to placebo",150 mg single oral dose,"−0.17 [−0.43, 0.09] P = .19 Hz"
same,"Beta-power Fz-Cz, LSM CFB",150 mg single oral dose,0.11 Hz
same,"Beta-power Fz-Cz, estimate of difference compared to placebo",150 mg single oral dose,"−0.01 [−0.22, 0.22] P = .97 Hz"
same,"Beta-power Pz-Oz, LSM CFB",150 mg single oral dose,−0.07 Hz
same,"Beta-power Pz-Oz, estimate of difference compared to placebo",150 mg single oral dose,"−0.19 [−0.39, 0.01] P = .06 Hz"
same,"Delta-power Fz-Cz, LSM CFB",150 mg single oral dose,−0.08 Hz
same,"Delta-power Fz-Cz, estimate of difference compared to placebo",150 mg single oral dose,"−0.19 [−0.41, 0.03] P = .08 Hz"
same,"Delta-power Pz-Oz, LSM CFB",150 mg single oral dose,0.02 Hz
same,"Delta-power Pz-Oz, estimate of difference compared to placebo",150 mg single oral dose,"−0.04 [−0.27, 0.19] P = .71 Hz"
same,"Gamma-power Fz-Cz, LSM CFB",150 mg single oral dose,0.14 Hz
same,"Gamma-power Fz-Cz, estimate of difference compared to placebo",150 mg single oral dose,"0.04 [−0.16, 0.24] P = .71 Hz"
same,"Gamma-power Pz-Oz, LSM CFB",150 mg single oral dose,0.09 Hz
same,"Gamma-power Pz-Oz, estimate of difference compared to placebo",150 mg single oral dose,"−0.12 [−0.37, 0.14] P = .37 Hz"
same,"Theta-power Fz-Cz, LSM CFB",150 mg single oral dose,0 Hz
same,"Theta-power Fz-Cz, estimate of difference compared to placebo",150 mg single oral dose,"−0.07 [−0.31, 0.16] P = .54 Hz"
same,"Theta-power Pz-Oz, LSM CFB",150 mg single oral dose,0 Hz
same,"Theta-power Pz-Oz, estimate of difference compared to placebo",150 mg single oral dose,"−0.07 [−0.31, 0.16] P = .53 Hz"
same,"Alpha-power Fz-Cz, LSM CFB",175 mg single oral dose,0.02 Hz
same,"Alpha-power Fz-Cz, estimate of difference compared to placebo",175 mg single oral dose,"−0.15 [−1.19, 0.9] P = .78 Hz"
same,"Alpha-power Pz-Oz, LSM CFB",175 mg single oral dose,−0.02 Hz
same,"Alpha-power Pz-Oz, estimate of difference compared to placebo",175 mg single oral dose,"−0.12 [−0.37, 0.14] P = .36 Hz"
same,"Beta-power Fz-Cz, LSM CFB",175 mg single oral dose,0.08 Hz
same,"Beta-power Fz-Cz, estimate of difference compared to placebo",175 mg single oral dose,"−0.04 [−0.26, 0.18] P = .73 Hz"
same,"Beta-power Pz-Oz, LSM CFB",175 mg single oral dose,0.01 Hz
same,"Beta-power Pz-Oz, estimate of difference compared to placebo",175 mg single oral dose,"−0.12 [−0.32, 0.08] P = .24 Hz"
same,"Delta-power Fz-Cz, LSM CFB",175 mg single oral dose,0.09 Hz
same,"Delta-power Fz-Cz, estimate of difference compared to placebo",175 mg single oral dose,"−0.01 [−0.23, 0.20] P = .91 Hz"
same,"Delta-power Pz-Oz, LSM CFB",175 mg single oral dose,−0.07 Hz
same,"Delta-power Pz-Oz, estimate of difference compared to placebo",175 mg single oral dose,"−0.13 [−0.36, 0.11] P = .26 Hz"
same,"Gamma-power Fz-Cz, LSM CFB",175 mg single oral dose,0.16 Hz
same,"Gamma-power Fz-Cz, estimate of difference compared to placebo",175 mg single oral dose,"0.06 [−0.14, 0.26] P = .57 Hz"
same,"Gamma-power Pz-Oz, LSM CFB",175 mg single oral dose,0.03 Hz
same,"Gamma-power Pz-Oz, estimate of difference compared to placebo",175 mg single oral dose,"−0.18 [−0.43, 0.08] P = .17 Hz"
same,"Theta-power Fz-Cz, LSM CFB",175 mg single oral dose,0.08 Hz
same,"Theta-power Pz-Oz, LSM CFB",175 mg single oral dose,−0.07 Hz
same,"Theta-power Pz-Oz, estimate of difference compared to placebo",175 mg single oral dose,"−0.14 [−0.37, 0.10] P = .25 Hz"
same,"Alpha-power Fz-Cz, LSM CFB",200 mg single oral dose,0.01 Hz
same,"Alpha-power Fz-Cz, estimate of difference compared to placebo",200 mg single oral dose,"−0.28 [−1.39, 0.82] P = .61 Hz"
same,"Alpha-power Pz-Oz, LSM CFB",200 mg single oral dose,0.24 Hz
same,"Alpha-power Pz-Oz, estimate of difference compared to placebo",200 mg single oral dose,"0.14 [−0.11, 0.40] P = .27 Hz"
same,"Beta-power Fz-Cz, LSM CFB",200 mg single oral dose,0.07 Hz
same,"Beta-power Fz-Cz, estimate of difference compared to placebo",200 mg single oral dose,"−0.05 [−0.27, 0.17] P = .67 Hz"
same,"Beta-power Pz-Oz, LSM CFB",200 mg single oral dose,0.2 Hz
same,"Beta-power Pz-Oz, estimate of difference compared to placebo",200 mg single oral dose,"0.07 [−0.12, 0.27] P = .46 Hz"
same,"Delta-power Fz-Cz, LSM CFB",200 mg single oral dose,0.02 Hz
same,"Delta-power Fz-Cz, estimate of difference compared to placebo",200 mg single oral dose,"−0.08 [−0.29, 0.13] P = .45 Hz"
same,"Delta-power Pz-Oz, LSM CFB",200 mg single oral dose,0.26 Hz
same,"Delta-power Pz-Oz, estimate of difference compared to placebo",200 mg single oral dose,"0.20 [−0.04, 0.43] P = .10 Hz"
same,"Gamma-power Fz-Cz, LSM CFB",200 mg single oral dose,0.21 Hz
same,"Gamma-power Fz-Cz, estimate of difference compared to placebo",200 mg single oral dose,"0.11 [−0.09, 0.31] P = .29 Hz"
same,"Gamma-power Pz-Oz, LSM CFB",200 mg single oral dose,0.31 Hz
same,"Gamma-power Pz-Oz, estimate of difference compared to placebo",200 mg single oral dose,"0.11 [−0.15, 0.36] P = .40 Hz"
same,"Theta-power Fz-Cz, LSM CFB",200 mg single oral dose,0.07 Hz
same,"Theta-power Pz-Oz, LSM CFB",200 mg single oral dose,0.25 Hz
same,"Theta-power Pz-Oz, estimate of difference compared to placebo",200 mg single oral dose,"0.18 [−0.05, 0.41] P = .13 Hz"
